Experiments:
Mus musculus [1] = species on record: Mus musculus; assay: Anti-inflammatory potency was measured in mice at 5 hours by modification of the Tonelli croton oil ear assay; format: functional
Summary of the method: (§1)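 Topical dosing in mice. Compounds at 10^-4% to 10^-6% (w/v) were dissolved in 0.6–0.7% croton oil, in a vehicle of pyridine/water/diethyl ether 20:5:74 (v/v). 10 µL was applied to the inner aspect of both pinnae daily for 5 days. Animals were killed 5 h after the last dose, and 6-mm ear punch biopsies were weighed. Potency was calculated relative to betamethasone 17-valerate from the mean left-plus-right ear punch weights.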

Mus musculus [2] = species on record: Mus musculus; assay: Anti-inflammatory potency was measured in mice by modification of the croton oil ear assay; set-up: reference not given here
Mus musculus [3] = species on record: Mus musculus; assay: Anti-inflammatory potency was measured in mice at 5 hours by modification of the croton oil ear assay; format: functional; summary of the method: as §1

`C[C@@H]1C[C@H]2[C@@H]3CCC4=CC(=O)C=C[C@]4(C)[C@@]3(Cl)[C@@H](O)C[C@]2(C)[C@@]1(OC(=O)c1ccco1)C(=O)CF` showed a Potency (Mus musculus [1]) of 1.4 and a Potency (Mus musculus [2]) of 4.4.

Compound `CC(=O)OCC(=O)[C@@]1(OC(=O)c2cccs2)[C@H](C)CC2C3CCC4=CC(=O)C=CC4(C)[C@@]3(F)C(O)CC21C` (stereo partly drawn) has a Potency (Mus musculus [1]) of 1.6 and a Potency (Mus musculus [2]) of 2.9.

`CC(=O)OCC(=O)[C@@]1(OC(=O)c2ccc(C)s2)[C@H](C)CC2C3CCC4=CC(=O)C=CC4(C)[C@@]3(F)C(O)CC21C` (stereo partly drawn) gave a Potency (Mus musculus [1]) of 2.4 and a Potency (Mus musculus [2]) of 1.7.

Work on `CCC(=O)OCC(=O)[C@@]1(OC(=O)c2ccco2)[C@H](C)CC2C3CCC4=CC(=O)C=CC4(C)[C@@]3(F)C(O)CC21C` (stereo partly drawn) yielded a Potency (Mus musculus [1]) of 2.1 and a Potency (Mus musculus [2]) of 6.8.

`COCC(=O)OCC(=O)[C@@]1(OC(=O)c2ccco2)[C@H](C)CC2C3CCC4=CC(=O)C=CC4(C)[C@@]3(F)C(O)CC21C` (stereo partly drawn) showed a Potency (Mus musculus [1]) of 0.8 and a Potency (Mus musculus [2]) of 3.2.

`COCC(=O)OCC(=O)[C@@]1(OC(=O)c2ccco2)[C@H](C)CC2C3CCC4=CC(=O)C=CC4(C)[C@@]3(Cl)C(O)CC21C` (stereo partly drawn) showed a Potency (Mus musculus [2]) of 4.3.

`CC(=O)OCC(=O)[C@@]1(OC(=O)c2ccoc2)[C@H](C)CC2C3CCC4=CC(=O)C=CC4(C)[C@@]3(F)C(O)CC21C` (stereo partly drawn) was tested, and the Potency (Mus musculus [1]) was 2.9 and the Potency (Mus musculus [2]) was 3.2.

Compound `C[C@@H]1CC2C3CCC4=CC(=O)C=CC4(C)[C@@]3(Cl)C(O)CC2(C)[C@@]1(OC(=O)c1ccco1)C(=O)CCl` (stereo partly drawn) has a Potency (Mus musculus [1]) of 1 and a Potency (Mus musculus [2]) of 6.1.

`CC(=O)OCC(=O)[C@@]1(OC(=O)c2ccco2)[C@H](C)CC2C3CCC4=CC(=O)C=CC4(C)[C@@]3(F)C(O)CC21C` (stereo partly drawn) was tested, and the Potency (Mus musculus [1]) was 1.7 and the Potency (Mus musculus [2]) was 2.2.

For `C[C@H]1CC2C3CCC4=CC(=O)C=CC4(C)[C@@]3(F)C(O)CC2(C)[C@@]1(OC(=O)c1ccco1)C(=O)CCl` (stereo partly drawn), the Potency (Mus musculus [1]) was 0.6 and the Potency (Mus musculus [2]) was 0.9.

For `C=C1CC2C3CCC4=CC(=O)C=CC4(C)C3(Cl)C(O)CC2(C)[C@@]1(OC(=O)c1ccco1)C(=O)COC(C)=O` (stereo partly drawn), the Potency (Mus musculus [1]) was 2.3 and the Potency (Mus musculus [3]) was 2.2.

In the case of `CC(=O)OCC(=O)[C@@]1(OC(=O)c2ccco2)[C@H](C)CC2C3CCC4=CC(=O)C=CC4(C)[C@@]3(Cl)C(O)CC21C` (stereo partly drawn), the Potency (Mus musculus [1]) is reported as 1.7 and the Potency (Mus musculus [2]) is reported as 4.4.

Work on `C[C@@H]1CC2C3C[C@H](F)C4=CC(=O)C=CC4(C)[C@@]3(Cl)C(O)CC2(C)[C@@]1(OC(=O)c1ccco1)C(=O)CCl` (stereo partly drawn) yielded a Potency (Mus musculus [1]) of 1.1 and a Potency (Mus musculus [2]) of 5.1.

With `CC(=O)OCC(=O)[C@@]1(OC(=O)c2ccco2)CCC2C3CCC4=CC(=O)C=CC4(C)C3C(O)CC21C` (stereo partly drawn) the Potency (Mus musculus [1]) was 1.3 and the Potency (Mus musculus [2]) was 0.9.

With `C=C1CC2C3CCC4=CC(=O)C=CC4(C)[C@@]3(F)C(O)CC2(C)[C@@]1(OC(=O)c1ccco1)C(=O)COC(C)=O` (stereo partly drawn) the Potency (Mus musculus [1]) was 0.5 and the Potency (Mus musculus [2]) was 1.1.

Compound `C[C@@H]1CC2C3CCC4=CC(=O)C=CC4(C)[C@@]3(F)C(O)CC2(C)[C@@]1(OC(=O)c1ccoc1)C(=O)CCl` (stereo partly drawn) has a Potency (Mus musculus [1]) of 1 and a Potency (Mus musculus [2]) of 1.2.

In the case of `C=C1CC2C3CCC4=CC(=O)C=CC4(C)C3C(O)CC2(C)[C@@]1(OC(=O)c1ccco1)C(=O)COC(C)=O` (stereo partly drawn), the Potency (Mus musculus [1]) is reported as 2.7 and the Potency (Mus musculus [2]) is reported as 1.2.

`CC(=O)OCC(=O)[C@@]1(OC(=O)c2ccco2)[C@@H](C)CC2C3CCC4=CC(=O)C=CC4(C)[C@@]3(F)C(O)CC21C` (stereo partly drawn) was tested, and the Potency (Mus musculus [1]) was 0.5 and the Potency (Mus musculus [2]) was 0.2.

For `CC(=O)OCC(=O)[C@@]1(OC(=O)c2ccco2)[C@H](C)CC2C3C[C@H](F)C4=CC(=O)C=CC4(C)C3C(O)CC21C` (stereo partly drawn), the Potency (Mus musculus [1]) was 2.7 and the Potency (Mus musculus [2]) was 2.1.

Compound `CCC(=O)OCC(=O)[C@@]1(OC(=O)c2ccco2)[C@H](C)CC2C3CCC4=CC(=O)C=CC4(C)C3C(O)CC21C` (stereo partly drawn) has a Potency (Mus musculus [1]) of 1.1 and a Potency (Mus musculus [2]) of 1.5.

`C[C@H]1CC2C3CCC4=CC(=O)C=CC4(C)[C@@]3(F)C(O)CC2(C)[C@@]1(OC(=O)c1cccs1)C(=O)CCl` (stereo partly drawn) showed a Potency (Mus musculus [1]) of 1.3 and a Potency (Mus musculus [2]) of 2.6.

`CCCC(=O)OCC(=O)[C@@]1(OC(=O)c2ccco2)[C@H](C)CC2C3CCC4=CC(=O)C=CC4(C)[C@@]3(F)C(O)CC21C` (stereo partly drawn) gave a Potency (Mus musculus [1]) of 1.1.

For `C[C@@H]1CC2C3CCC4=CC(=O)C=CC4(C)[C@@]3(Cl)C(O)CC2(C)[C@@]1(OC(=O)c1cccs1)C(=O)CCl` (stereo partly drawn), the Potency (Mus musculus [1]) was 1.2 and the Potency (Mus musculus [2]) was 4.5.

With `C[C@@H]1CC2C3CCC4=CC(=O)C=CC4(C)[C@@]3(F)C(O)CC2(C)[C@@]1(OC(=O)c1ccco1)C(=O)CCl` (stereo partly drawn) the Potency (Mus musculus [1]) was 1.6 and the Potency (Mus musculus [2]) was 2.3.

For `CCCCC(=O)O[C@]1(C(=O)CO)[C@@H](C)C[C@H]2[C@@H]3CCC4=CC(=O)C=C[C@]4(C)[C@@]3(F)[C@@H](O)C[C@@]21C` [BETAMETHASONE VALERATE], the Potency (Mus musculus [1]) was 1 and the Potency (Mus musculus [2]) was 1.
